Assay results: ChEMBL document CHEMBL3272048, “Syntheses and uncoupling activities of alkyl dithiocarbazates and alkyl pyridinecarbonyldithiocarbazates” (J Med Chem, 1978)
Active and inactive are the calls of the source. The rule behind the calls is not given here.

Columns and labels:
[1] = Uncoupling of electron transport protein complex in alkyl pyridine carbonyldithiocarbazates-stimulated rat liver mitochondria up to 100 uM
In short: (§1)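 Rat liver mitochondria were isolated by the Hogeboom method, with protein measured by Biuret. Protein varied by footnote, 1.33–2.12 mg/3.3 mL. Mitochondria in state 4 were kept in pH 7.2 medium (200 mM sucrose, 10 mM phosphate, 2 mM MgCl₂, 1 mM EDTA, 10 mM succinate, 1 μg rotenone). They were titrated with compound in Me₂SO, and O₂ uptake was read by Galvani electrode. The minimum concentration giving maximal respiration release was taken; values are means of ≥3 runs.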

[2] = Uncoupling of electron transport protein complex in alkyl pyridine carbonyldithiocarbazates-stimulated rat liver mitochondria assessed as concentration required to 100% uncoupling; in short: as §1
[3] = Uncoupling of electron transport protein complex in alkyl pyridine carbonyldithiocarbazates-stimulated rat liver mitochondria up to 500 uM; in short: as §1
Rattus norvegicus [4] = organism: Rattus norvegicus; assay: Respiration rate of electron transport protein complex in rat liver mitochondria […] assessed as oxygen consumption at 1 uM in presence of glutamate and malate
In short: (§2)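 Oxygen uptake by rat liver mitochondria (3.0 mg protein) was measured with a Clark-type electrode at 25 °C. Medium at pH 7.4 held 200 mM sucrose, 10 mM potassium phosphate, 2 mM MgCl₂ and 1 mM EDTA. Substrate was 10 mM glutamate plus 10 mM malate.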

Rattus norvegicus [5] = organism: Rattus norvegicus; assay: Respiration rate of electron transport protein complex in rat liver mitochondria […] assessed as oxygen consumption at 2 uM in presence of glutamate and malate; in short: as §2
Rattus norvegicus [6] = organism: Rattus norvegicus; assay: Respiration rate of electron transport protein complex in rat liver mitochondria […] assessed as oxygen consumption at 5 uM in presence of glutamate and malate; in short: as §2
Rattus norvegicus [7] = organism: Rattus norvegicus; assay: Respiration rate of electron transport protein complex in rat liver mitochondria […] assessed as oxygen consumption at 1 uM in presence of succinate
In short: (§3)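 State 4 respiration of rat liver mitochondria (3.0 mg protein, 25 °C) was followed with a Clark-type electrode. Medium was pH 7.4 with 200 mM sucrose, 10 mM potassium phosphate, 2 mM MgCl₂ and 1 mM EDTA. Substrate was 10 mM succinate with 1 μg rotenone.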

Rattus norvegicus [8] = organism: Rattus norvegicus; assay: Respiration rate of electron transport protein complex in rat liver mitochondria […] assessed as oxygen consumption at 2 uM in presence of succinate; in short: as §3
Rattus norvegicus [9] = organism: Rattus norvegicus; assay: Respiration rate of electron transport protein complex in rat liver mitochondria […] assessed as oxygen consumption at 1 uM in presence of ascorbate and TMPD
In short: (§4)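 Rat liver mitochondria at 3.0 mg protein in pH 7.4 medium (200 mM sucrose, 10 mM potassium phosphate, 2 mM MgCl₂, 1 mM EDTA), 25 °C. Substrate was 10 mM ascorbate plus 200 μM TMPD, with 2 μg rotenone. State 4 respiration was read as oxygen uptake on a Clark-type electrode.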

Rattus norvegicus [10] = organism: Rattus norvegicus; assay: Respiration rate of electron transport protein complex in rat liver mitochondria […] assessed as oxygen consumption at 6 uM in presence of ascorbate and TMPD; in short: as §4
Rattus norvegicus [11] = organism: Rattus norvegicus; assay: Respiration rate of electron transport protein complex in rat liver mitochondria […] assessed as oxygen consumption at 2 uM in presence of ascorbate and TMPD; in short: as §4
Rattus norvegicus [12] = organism: Rattus norvegicus; assay: Respiration rate of electron transport protein complex in rat liver mitochondria […] assessed as oxygen consumption at 5 uM in presence of ascorbate and TMPD; in short: as §4

Activity [2] [µM]	SMILES	also measured
6.58	CCCCCCSC(=S)NNC(=O)c1ccncc1	
900	CCCCCSC(=S)NN	
1900	CSC(=S)NNC(=O)c1ccncc1	
1.95	CCCCCCCSC(=S)NNC(=O)c1ccncc1	
3.7	CCCCCCCCSC(=S)NNC(=O)c1ccccn1	
370	CCCSC(=S)NNC(=O)c1cccnc1	
1280	CCSC(=S)NNC(=O)c1ccccn1	
0.86	CCCCCCCCCSC(=S)NNC(=O)c1ccncc1	Activity (Rattus norvegicus [4]): 178 min⁻¹; Activity (Rattus norvegicus [5]): 278 min⁻¹; Activity (Rattus norvegicus [7]): 361 min⁻¹; Activity (Rattus norvegicus [9]): 214 min⁻¹; Activity (Rattus norvegicus [11]): 222 min⁻¹; Activity (Rattus norvegicus [12]): 250 min⁻¹
105	CCCCCSC(=S)NNC(=O)c1cccnc1	

Further lines, the molecule ahead of its results:

SMILES	Activity [2] [µM]	also measured
CCCCCCSC(=S)N(C)NC(=O)c1ccccn1		Activity [1]: inactive
CCCCCCCSC(=S)NNC(=O)c1cccnc1	14	
CCCCCCSC(=S)NN	350	
CCCCCSC(=S)NNC(=O)c1ccncc1	17.5	
CCCCCCSC(=S)NNC(=O)c1cccnc1	89	
CCCCCCCCSC(=S)N(C)NC(=O)c1ccccn1		Activity [1]: inactive
CCCCCCCCCSC(=S)N(C)NC(=O)c1ccccn1		Activity [1]: inactive
CSC(=S)NNC(=O)c1ccccn1	1870	
CCCCCCCSC(=S)NN	140	
CCCCCSC(=S)NNC(=O)c1ccccn1	90	
CCCCCSC(=S)N(C)NC(=O)c1ccccn1		Activity [3]: inactive
CCCSC(=S)NNC(=O)c1ccncc1	109	
CCCCCCCCCS/C(S)=N/NC(=O)c1ccccn1	2.9	Activity (Rattus norvegicus [4]): 89 min⁻¹; Activity (Rattus norvegicus [5]): 111 min⁻¹; Activity (Rattus norvegicus [6]): 180 min⁻¹; Activity (Rattus norvegicus [7]): 167 min⁻¹; Activity (Rattus norvegicus [8]): 250 min⁻¹; Activity (Rattus norvegicus [9]): 220 min⁻¹; Activity (Rattus norvegicus [10]): 248 min⁻¹
CCSC(=S)NNC(=O)c1cccnc1	1000	
CCCSC(=S)NNC(=O)c1ccccn1	290	
CSC(=S)NNC(=O)c1cccnc1	2160	
CCCCCCCSC(=S)N(C)NC(=O)c1ccccn1		Activity [1]: inactive
CCCCCCCSC(=S)NNC(=O)c1ccccn1	4.7	
CCCCCCCCSC(=S)NNC(=O)c1ccncc1	0.84	
CCCCCCCCCSC(=S)NNC(=O)c1cccnc1	1.1	Activity (Rattus norvegicus [4]): 125 min⁻¹; Activity (Rattus norvegicus [5]): 178 min⁻¹; Activity (Rattus norvegicus [6]): 263 min⁻¹; Activity (Rattus norvegicus [7]): 250 min⁻¹; Activity (Rattus norvegicus [8]): 300 min⁻¹; Activity (Rattus norvegicus [9]): 208 min⁻¹; Activity (Rattus norvegicus [11]): 227 min⁻¹; Activity (Rattus norvegicus [12]): 236 min⁻¹
CCCCSC(=S)NNC(=O)c1cccnc1	360	
CCCCCCCCSC(=S)NNC(=O)c1cccnc1	1.3	
CCCCCCSC(=S)NNC(=O)c1ccccn1	50	
CCCCSC(=S)NNC(=O)c1ccncc1	62.5	
CCSC(=S)NNC(=O)c1ccncc1	1200	
CCCCSC(=S)NNC(=O)c1ccccn1	240	
